# Source: PubChem (Broad Institute)
# Vif inh = inhibitors of HIV Vif; inhibition, % at 7.49 µM; HEK293T cells, Vif self-association by quenched fluorescence, imaging, 24 h; AID 602346; actives 0.35% (n = 340,000); in the data active = inhibition above about 50%, passing the limit was not always enough
# C2C12 statin = suppression of simvastatin myotoxicity; C2C12 myotubes + simvastatin, ATP luminescence, 48 h; scaled: DMSO 0, geranylgeraniol control 100; rescue of ATP level, % at 7.49 µM; actives 0.78% (n = 330,000); AID 602340;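 active = mean ATP rescue above about 67%, or every replicate alone reaching that limit, limit read from the data, passing the limit was not always enough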;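 note: myotubes were challenged with 10 µM simvastatin during compound exposure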
# SR-BI DiI-HDL act = enhances SR-BI lipid uptake from DiI-HDL | CHO ldlA[mSR-BI] cells, DiI-HDL uptake fluorescence, 3 h; 100 = double the neutral-control signal | activation, % at 12.5 µM | actives 0.096% (n = 320,000) | AID 504775;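 active = mean replicate activation of at least 60% and every replicate at or above 60%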;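 note: 0% = median plate neutral-control signal and 100% = twice that signal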
#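 system = CHO ldlA[mSR-BI] cells, LDL receptor-null, SR-BI overexpressing | medium = Ham's F12 with 0.5% BSA, HEPES 25 mM, pH 7.4 | probe or stimulus = DiI-HDL 10 µg/mL | compound dosing = single-point compound dose | incubation = compound exposure 3 h, 37 °C | technique = DiI fluorescence, bottom read | read-out = cell-associated DiI fluorescence as measure of HDL uptake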
# SR-BI HDL uptake = blocks mouse SR-BI lipid uptake from DiI-HDL; Q61009; ldlA[mSR-BI] CHO cells, DiI-HDL uptake fluorescence, 3 h; inhibition, % at 12.5 µM; actives 0.96% (n = 320,000);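 active = mean replicate inhibition of at least 70% and a set share of replicates each scoring 70 or more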;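 note: 0% = median of neutral control wells and 100% = median of positive control wells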
# Target sequence (Q61009 whole entry, looked up): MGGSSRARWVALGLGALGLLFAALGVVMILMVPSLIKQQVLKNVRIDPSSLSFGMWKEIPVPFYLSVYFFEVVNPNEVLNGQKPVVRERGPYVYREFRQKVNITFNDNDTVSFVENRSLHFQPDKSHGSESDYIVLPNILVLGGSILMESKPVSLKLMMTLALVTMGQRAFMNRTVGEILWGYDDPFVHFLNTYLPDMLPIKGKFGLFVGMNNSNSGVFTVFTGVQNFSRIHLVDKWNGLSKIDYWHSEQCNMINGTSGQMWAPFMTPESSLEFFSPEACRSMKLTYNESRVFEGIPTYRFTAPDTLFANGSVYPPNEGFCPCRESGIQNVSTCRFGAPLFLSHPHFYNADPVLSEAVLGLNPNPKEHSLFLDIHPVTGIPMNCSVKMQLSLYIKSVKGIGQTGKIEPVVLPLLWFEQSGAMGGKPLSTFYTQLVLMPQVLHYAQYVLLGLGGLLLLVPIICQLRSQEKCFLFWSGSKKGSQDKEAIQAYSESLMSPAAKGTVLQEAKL
# Active calls of the source: *; u = inconclusive; x = not tested or not shown. Most compounds without a hit are left out; they make up all but 1.7% or so of the library.
SMILES,Vif inh,C2C12 statin,SR-BI DiI-HDL act,SR-BI HDL uptake
Cc1cc(C)n(C(=O)c2ccc(S(=O)(=O)NCC3CCCO3)cc2)n1 (configuration not stated),7.2,111.8*,9.0,-9.0
CCC(=O)N[C@@H]1CC[C@@H](CC(=O)NCc2ccccc2F)O[C@@H]1CO,x,-0.4,x,x
COc1cc(C)ccc1S(=O)(=O)N1CCN(C23CC4CC(CC(C4)C2)C3)CC1,7.6,21.9,-76.6,76.7*
COc1ccc(C(=O)Nc2ccc(Nc3ccccc3)cc2)cc1Br,2.0,x,-97.7,97.7*
C[C@@H]1CN([C@@H](C)CO)C(=O)c2cc(NS(=O)(=O)c3ccc(F)cc3)ccc2O[C@@H]1CN(C)C,x,13.1,x,x
c1cc2cc(-c3c(-c4ccc5c(c4)OCO5)noc3-c3ccsc3)ccc2[nH]1,8.1,125.6*,-34.2,34.2
O=C(c1ccc(Cl)c(Cl)c1)N(Cc1ccco1)c1ccc(O)cc1,54.3*,1.8,-15.9,15.9
COc1ccc(C(=O)c2cc([N+](=O)[O-])ccc2N2CCN(C)CC2)cc1,6.0,x,-19.5,19.5
CN(C)CC(=O)N[C@@H]1CC[C@H](CC(=O)NCCN2CCCCC2)O[C@@H]1CO,x,2.3,x,x
Cc1noc(C)c1S(=O)(=O)N(C)C[C@H]1Oc2ccc(NC(=O)Nc3ccc4c(c3)OCO4)cc2CC(=O)N([C@@H](C)CO)C[C@H]1C,x,-8.0,x,x
COc1ccc(S(=O)(=O)Nc2ccc3c(c2)C(=O)N([C@H](C)CO)C[C@H](C)[C@@H](CN(C)C(=O)Nc2c(C)noc2C)O3)cc1,20.6,125.8*,24.6,-24.6
C[C@@H]1CN([C@@H](C)CO)C(=O)c2cccc(NS(=O)(=O)c3ccccc3)c2O[C@H]1CN(C)C(=O)Nc1ccccc1,x,3.0,x,x
CCCCCC(=O)NC(=S)Nc1cccc(C(C)=O)c1,-3.5,-6.6,3.7,-3.7
O=C(NCc1ccccc1Cl)c1cnccn1,3.1,66.9*,20.9,-20.9
CCc1nnc(NC(=O)Cc2ccc(OCc3c(C)noc3C)cc2)s1,-11.3,7.2,x,x
Cc1nn(Cc2ccccc2Cl)c(C)c1NC(=O)c1ccn(C)n1,-1.3,x,19.7,-19.7
CC(C)[C@H](NC(=O)NCCc1ccccc1)C(=O)O,13.7,92.0*,14.4,-14.4
COc1cccc(C(=O)Nc2ccc(NC(=O)c3ccco3)nc2)c1,x,-23.0,-6.5,6.5
O=C(NCc1ccccc1)C1CCC(CNS(=O)(=O)c2cccs2)CC1 (configuration not stated),8.9,96.6*,-19.9,19.9
COCCN(C(=O)Nc1ccc(OC)cc1OC)C1CCN(C(C)=O)CC1,-4.8,-3.3,x,79.6*
CCCc1cc(=O)oc2cc(OCc3cc(OC)c(OC)c(OC)c3)c(Cl)cc12,105.6*,-35.4,9.3,-9.3
COc1ccc(N=Nc2c(C)[nH]c3ccccc23)cc1,16.8,-11.7,-87.9,87.9*
C=CCc1c(C)[nH]c2ccc(C)cc2c1=O,x,95.1*,17.5,-17.5
CCCC(O)(c1ccc(Cl)cc1)C(CN1CCOCC1)c1ccc(Cl)cc1 (configuration not stated),5.0,17.1,-78.9,78.9*
Cc1c(NC(=O)c2ccc(Cl)c([N+](=O)[O-])c2)cccc1-n1cnnn1,55.9*,-4.7,-36.7,36.7
SMILES,Vif inh,C2C12 statin,SR-BI DiI-HDL act,SR-BI HDL uptake
C[C@@H]1CCCCO[C@H](CN(C)C(=O)Nc2cccc3ccccc23)[C@H](C)CN([C@@H](C)CO)C(=O)c2cc(NC(=O)Nc3ccc4c(c3)OCO4)ccc2O1,x,122.2*,x,x
CCCN1CCN(C(=O)Nc2ccc(C(=O)OCC)cc2)CC1,8.0,108.9*,16.1,-16.1
COc1ccc(OC)c(S(=O)(=O)Nc2ccccc2C)c1,x,100.3*,15.9,-15.9
Cc1cnc(NC(=O)c2ccc(-c3ccc([N+](=O)[O-])cc3)o2)s1,5.1,-3.9,-4.7,4.7
C[C@@H]1CCCCO[C@H](CN(C)C(=O)Nc2cccc3ccccc23)[C@H](C)CN([C@@H](C)CO)C(=O)c2cc(N(C)C)ccc2O1,x,70.9*,x,x
COc1cc(OC)c(C(=O)Nc2cc(Cl)ccc2-n2cncn2)cc1OC,-5.7,-14.0,-80.9,80.9*
CCCNC(=O)C[C@@H]1CC[C@@H]2[C@H](COC[C@H](O)CN2Cc2cccc(F)c2)O1,x,-2.8,x,x
COc1ccc(CN(C)C[C@@H]2Oc3ccc(NC(=O)C4CCCCC4)cc3C(=O)N([C@@H](C)CO)C[C@@H]2C)cc1,x,-8.6,x,x
C[C@@H]1CN([C@@H](C)CO)C(=O)c2cc(C3=CCCC3)cnc2O[C@@H]1CN(C)C(=O)C1CCC1,x,12.7,x,x
CC(C)(C)c1cc[n+](-c2nc([O-])sc2C=O)cc1,-1.5,x,35.3,-35.3
CSc1nc(NC(C)=O)nc(C)c1Cl,4.4,146.8*,10.7,-10.7
COC(=O)c1cc(NC(=O)c2cc(-c3ccc(OC)cc3)oc2C(F)(F)F)ccc1N1CCOCC1,0.3,-30.4,-85.7,85.7*
O=C(Nc1ccc2oc(=O)ccc2c1)c1ccc(-c2ccccc2[N+](=O)[O-])o1,22.2,x,-78.0,78.0*
CC(=O)c1c(C)[nH]c(C(=O)Nc2cccc(S(=O)(=O)N(C)c3ccccc3)c2)c1C,-2.3,x,-80.0,80.0*
CCOC(=O)COc1ccc2c(c1)c(C(C)=O)c(C)n2-c1ccccc1,-5.0,5.5,-56.5,56.5
O=C(C[C@H]1C[C@@H]2c3cc(NC(=O)Nc4ccccc4F)ccc3O[C@@H]2[C@H](CO)O1)NC1CCCC1,x,1.3,x,x
CN(C(=O)c1cccc(NC(=O)Cc2ccc(NC(=O)C3CCCN(C(=O)C4CCCC4)C3)cc2)c1)C1CCCCC1 (configuration not stated),-18.7,1.5,-83.4,83.4*
Cn1cnc(S(=O)(=O)N2C[C@H](O)COC[C@@H]3O[C@@H](CC(=O)NCc4cc(F)cc(F)c4)CC[C@H]32)c1,x,-11.3,x,x
COC(=O)C[C@@H]1CC[C@@H]2[C@@H](COc3ccc(NC(=O)NC(C)C)cc3C(=O)N2C)O1,x,-17.3,x,x
Cc1cc(NC(=O)c2cc([N+](=O)[O-])ccc2Cl)no1,-9.6,x,2.4,-2.4
COc1ccccc1NC(=O)/C=C/c1cc([N+](=O)[O-])ccc1OC(F)F,-0.7,-9.6,x,x
NC(=O)c1cc(S(=O)(=O)NCc2ccc(F)cc2)cs1,-2.5,4.1,4.1,-4.1
O=C(N/N=C/c1cc(Cl)ccc1O)c1ccc(Br)cc1,-1.3,x,-134.8,134.9*
CCc1c(C(=O)N/N=C/c2ccc(OCc3ccc(F)cc3)c(OC)c2)nnn1-c1nonc1N,2.5,2.6,-75.8,75.8*
Clc1ccc(Nc2nc(-c3cccnc3)cs2)cc1,u,-11.8,-39.3,39.3
O=C(NC(=S)Nc1cccc(NC(=S)NC(=O)c2ccccc2)c1)c1ccccc1,-0.7,-57.6,-71.7,71.7*
Cc1nc(Sc2nnnn2C)c2c3c(sc2n1)CCC3,96.8*,x,8.0,-8.0
C[C@@H]1CN([C@H](C)CO)C(=O)c2cc(NC(=O)NC3CCCCC3)ccc2O[C@@H](C)CCCCO[C@@H]1CN(C)Cc1ccncc1,x,-14.6,x,x
CC(C(=O)Nc1ccc(C(=O)O)c(O)c1)N1C(=O)/C(=C\c2ccco2)SC1=S (configuration not stated),1.1,125.8*,20.1,-20.1
